Experimental findings from PubChem BioAssay are described below.

Active and inactive are the calls of the source.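 How the source made its calls, unless noted: active means Her2 level under about 52% in both replicate screens, with viability over 70% of control (limit read from the data); inconclusive means Her2 under the limit in one screen only, or viability under 70%; inactive means Her2 level above the set limit.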

The nature of assay [1]: reducers of endogenous Her2 protein level, primary screen, SKBR3 breast tumor cells, AlphaScreen, ATP viability (AID 461).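 On Her2 level: lower value means less Her2 protein in the cells.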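 On viability: percent of carrier control wells set as 100% viability.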 To be noted: 18-24 h, measured here: SKBR3 viability, ATP luminescence, at 10 µM. In general terms: Bead proximity is the source of the signal in Alpha formats.
Assay [2] deals with Receptor tyrosine-protein kinase erbB-2 (Homo sapiens) (UniProt P04626). The description is as above. To be noted: 18-24 h, at 10 µM, stronger effect = lower value.
Receptor tyrosine-protein kinase erbB-2 (Homo sapiens), sequence (P04626 whole entry, looked up): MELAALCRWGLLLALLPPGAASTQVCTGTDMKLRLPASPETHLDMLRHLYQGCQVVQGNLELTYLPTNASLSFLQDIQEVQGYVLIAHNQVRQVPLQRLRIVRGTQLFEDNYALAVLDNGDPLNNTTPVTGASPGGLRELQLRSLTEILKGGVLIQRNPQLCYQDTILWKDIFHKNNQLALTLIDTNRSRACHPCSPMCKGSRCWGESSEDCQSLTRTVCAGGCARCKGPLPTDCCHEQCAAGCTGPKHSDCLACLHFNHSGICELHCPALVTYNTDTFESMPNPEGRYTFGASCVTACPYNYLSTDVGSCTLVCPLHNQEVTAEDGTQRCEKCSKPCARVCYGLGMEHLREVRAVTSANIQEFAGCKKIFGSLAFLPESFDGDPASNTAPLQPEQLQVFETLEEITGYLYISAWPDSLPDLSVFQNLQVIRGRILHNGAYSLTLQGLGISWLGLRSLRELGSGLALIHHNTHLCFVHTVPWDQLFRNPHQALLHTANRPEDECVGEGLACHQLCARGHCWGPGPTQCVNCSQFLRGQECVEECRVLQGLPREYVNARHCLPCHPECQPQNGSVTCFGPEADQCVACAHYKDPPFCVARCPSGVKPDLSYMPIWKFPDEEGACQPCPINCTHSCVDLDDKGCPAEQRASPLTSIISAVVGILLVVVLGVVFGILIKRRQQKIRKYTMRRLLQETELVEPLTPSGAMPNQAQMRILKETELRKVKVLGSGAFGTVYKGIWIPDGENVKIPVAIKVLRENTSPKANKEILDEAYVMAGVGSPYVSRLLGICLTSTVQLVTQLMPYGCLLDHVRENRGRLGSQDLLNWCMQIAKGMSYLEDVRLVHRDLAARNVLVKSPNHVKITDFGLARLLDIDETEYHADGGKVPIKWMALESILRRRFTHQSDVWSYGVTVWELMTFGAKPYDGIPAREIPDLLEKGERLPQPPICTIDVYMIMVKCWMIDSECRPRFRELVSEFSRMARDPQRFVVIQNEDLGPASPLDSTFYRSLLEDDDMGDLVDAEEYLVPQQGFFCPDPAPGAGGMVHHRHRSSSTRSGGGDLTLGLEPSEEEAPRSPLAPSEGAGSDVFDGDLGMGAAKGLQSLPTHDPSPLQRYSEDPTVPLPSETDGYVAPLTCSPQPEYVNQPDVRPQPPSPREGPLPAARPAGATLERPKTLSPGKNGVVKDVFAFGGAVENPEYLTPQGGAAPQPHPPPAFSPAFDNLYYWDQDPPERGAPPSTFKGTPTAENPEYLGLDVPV
Assay [3] is described as follows: SK-BR-3 cell growth inhibitors, pilot screen, 24 h, human (AID 572;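 active means viability at or below 10% of carrier control in both of two separate runs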;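 further: compound exposure lasted between 18 and 24 h rather than exactly 24 h; 100% = carrier-treated control wells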). To be noted: SK-BR-3 viability, CellTiter-Glo luminescence, at 10 µM, stronger effect = lower value. (In ATP-based viability assays light output follows the ATP content of the culture.)
The nature of assay [4]: HUVEC growth inhibition – cell-based, human, primary screen (AID 575;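 active means viability at or below 30% in both replicate assays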;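 further: 100% = median of untreated cell wells with 0.1% DMSO on each plate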). To be noted: HUVEC proliferation, CellTiter-Glo luminescence, 72 h; at 10 µM; stronger effect = lower value. A digest of the protocol: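 Test system: primary human umbilical vein endothelial cells; medium: endothelial basal medium with 2% FBS plus growth supplements; dosing: 10 µM compound only; times: 72 h treatment at 37 °C; signal: CTG luminescence; read-out: % viability relative to median vehicle-well signal on each plate; control set: vehicle and MePR control wells; plate: 384-well, collagen-coated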

The nature of assay [5]: growth inhibitors of H69AR lung tumor, primary screen, human, duplicate replicates (AID 580;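 active means viability at or under a set limit in both replicates, limit being median viability minus 3 SD, cut at about 48% in these data, passing the limit was not always enough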;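 further: 100% = mean luminescence of untreated wells and 0% = no signal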). To be noted: H69AR lung tumor cells viability, ATP luminescence, 72 h; at 10 µM; stronger effect = lower value.
Assay [6] is described as follows: reversal of MRP1-mediated doxorubicin resistance, pilot screen, H69AR cells, doxorubicin co-treatment (AID 601;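 active means viability loss from added drug above about 55%, and viability with drug at most 40%, in both replicates, limit read from the data, passing the limit was not always enough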). To be noted: CellTiter-Glo, 72 h, at 10 µM; for differential viability (reversal): stronger effect = higher value.
Assay [7] in a line: 384-well plate pilot, post-Golgi transport modulator project, inhibition of yeast transport mutant growth (AID 636; in the data active means inhibition above about 31%). Conditions: absorbance 615 nm, about 18 h, stronger effect = higher value.
Assay [8] can be described thus: growth suppression of yeast trafficking mutant, preliminary HTS, modulators of trafficking downstream of Golgi apparatus project, 1536-format plate, OD 615 nm (AID 637; in the data active means inhibition above about 30%). To be noted: yeast transport mutant growth, absorbance 615 nm, 18 h; stronger effect = higher value.
The mark [9] stands for this setting: H69AR cells + 2 uM doxorubicin, measured here: viability with 2 uM doxorubicin, stronger effect = lower value.
Setting [10] is: H69AR cells, compound alone cytotoxicity.

With `CCN(CCNC(=O)C1CCN(S(=O)(=O)CC)CC1)c1ccccc1`, the viability in assay [1] is 124%; in assay [3] it was 124% (inactive); in assay [4], 112% (inactive); in assay [5], 95.7% (inactive); in assay [6] (setting [9]), 89.4%; in assay [6] (setting [10]) it was 95.7%. Moreover, the Her2 level in assay [2] was 92.5% (inactive). In assay [6] (H69AR cells + 2 uM doxorubicin), the differential viability (reversal) was 6.31% (inactive). Besides, the inhibition in assay [7] is -7.84% (inactive); in assay [8] it was -8.33% (inactive).
`CCNS(=O)(=O)c1ccc(S(=O)(=O)N(Cc2ccccn2)C2CCCCC2)cc1`: the viability was 102% in assay [1]; 102% (inactive) in assay [3]; 109% (inactive) in assay [4]; 88.9% (inactive) in assay [5]; 75.3% in assay [6] (setting [9]); 88.9% in assay [6] (setting [10]). Also, the Her2 level in assay [2] was 87% (inactive). Moreover, the differential viability (reversal) in assay [6] (H69AR cells + 2 uM doxorubicin) was 13.6% (inactive). The results for the inhibition in assay [7] and in assay [8] were -8.92% (inactive) and -5.17% (inactive), respectively.
Consider `CSCCC(NC(=O)c1occc1C)C(=O)O` (stereo not given), for which the viability in assay [1] was 93.5%; in assay [3], 93.5% (inactive); in assay [4], 103% (inactive); in assay [5] it was 103% (inactive); in assay [6] (setting [9]) it was 89.8%; in assay [6] (setting [10]), 103%. Further, the Her2 level in assay [2] is 94.5% (inactive). In assay [6] (H69AR cells + 2 uM doxorubicin), the differential viability (reversal) is 12.8% (inactive). The inhibition in assay [7] is -2.63% (inactive); in assay [8], 2.83% (inactive).
In the case of `Cn1c(SCC(N)=O)nnc1C1CCN(S(=O)(=O)c2ccccc2C(F)(F)F)CC1`, the viability in assay [1] was 114%; in assay [3], 114% (inactive); in assay [4] it was 112% (inactive); in assay [5] it was 104% (inactive); in assay [6] (setting [9]), 96.5%; in assay [6] (setting [10]), 104%. In assay [2], the Her2 level is 97.5% (inactive). Moreover, the differential viability (reversal) in assay [6] (H69AR cells + 2 uM doxorubicin) is 7.31% (inactive). Also, the inhibition in assay [7] is -7.03% (inactive); in assay [8], -0.33% (inactive).
In the case of `O=c1[nH]c(/C(=N\O)c2ccccc2)no1`, the viability in assay [1] is 93.5%; in assay [3] it was 93.5% (inactive); in assay [4], 83.2% (inactive); in assay [5] it was 73.2% (inactive); in assay [6] (setting [9]) it was 40.7%; in assay [6] (setting [10]), 73.2%. In addition, the Her2 level in assay [2] is 82% (inactive). The differential viability (reversal) in assay [6] (H69AR cells + 2 uM doxorubicin) is 32.5% (inactive). Besides, the inhibition in assay [7] is -0.39% (inactive); in assay [8], 5.74% (inactive).
In the case of `CCCN1C2=C(C(=O)CCC2)C(c2ccc(O)c(Br)c2)C2=C1CCCC2=O`, the viability is 96% in assay [1]; 96% (inactive) in assay [3]; 96.8% (inactive) in assay [4]; 91.8% (inactive) in assay [5]; 92.8% in assay [6] (setting [9]); 91.8% in assay [6] (setting [10]). In addition, the Her2 level in assay [2] is 85.5% (inactive). Also, the differential viability (reversal) in assay [6] (H69AR cells + 2 uM doxorubicin) was -1.01% (inactive). The inhibition is -7.11% (inactive) in assay [7] and 2% (inactive) in assay [8].
`CC(=O)N1CCN(C(C)=O)C1c1ccccc1`: the viability in assay [1] was 93.5%; in assay [3] it was 93.5% (inactive); in assay [4] it was 77.9% (inactive); in assay [5], 91.4% (inactive); in assay [6] (setting [9]), 89.1%; in assay [6] (setting [10]) it was 91.4%. For the same compound, the Her2 level in assay [2] was 136% (inactive). In assay [6] (H69AR cells + 2 uM doxorubicin), the differential viability (reversal) was 2.34% (inactive). Also, the inhibition was 3.46% (inactive) in assay [7] and -7% (inactive) in assay [8].
Take `Cc1c(C(=O)O)oc2ccc(S(=O)(=O)NCCC3=CCCCC3)cc12`: the viability in assay [1] was 100%; in assay [3], 100% (inactive); in assay [4], 95.9% (inactive); in assay [5], 101% (inactive); in assay [6] (setting [9]), 94.3%; in assay [6] (setting [10]) it was 101%. Moreover, in assay [2], the Her2 level was 98.5% (inactive). Besides, in assay [6] (H69AR cells + 2 uM doxorubicin), the differential viability (reversal) is 6.48% (inactive). Also, the figures for the inhibition in assay [7] and in assay [8] were -3.16% (inactive) and -9.52% (inactive), respectively.
For the compound `O=C(OC1CCOC1=O)c1ccc(S(=O)(=O)N2CCCCCC2)cc1` (stereo not given), the viability in assay [1] is 95.5%; in assay [3] it was 95.5% (inactive); in assay [4], 95.3% (inactive); in assay [5] it was 106% (inactive); in assay [6] (setting [9]), 93.6%; in assay [6] (setting [10]), 106%. The Her2 level in assay [2] was 113% (inactive). Besides, the differential viability (reversal) in assay [6] (H69AR cells + 2 uM doxorubicin) was 12.5% (inactive). Moreover, the inhibition in assay [7] is 0.26% (inactive); in assay [8], 1.83% (inactive).
As for `COc1ccc(N2CCN(c3ccc(N)cc3C#N)CC2)cc1`, the viability was 103% in assay [1]; 103% (inactive) in assay [3]; 78.2% (inactive) in assay [4]; 95% (inactive) in assay [5]; 92.7% in assay [6] (setting [9]); 95% in assay [6] (setting [10]). In addition, the Her2 level in assay [2] was 88.5% (inactive). Further, the differential viability (reversal) in assay [6] (H69AR cells + 2 uM doxorubicin) is 2.29% (inactive). Besides, the inhibition in assay [7] is -3.38% (inactive); in assay [8], 0.32% (inactive).
For the compound `COc1cccc(C2C(C#N)=C(N)OC3=C2C(=O)CCC3)c1OC(=O)c1ccco1` (stereo not given), the viability in assay [1] was 106%; in assay [3], 106% (inactive); in assay [4], 83.6% (inactive); in assay [5], 99.7% (inactive); in assay [6] (setting [9]) it was 86.6%; in assay [6] (setting [10]) it was 99.7%. Further, the Her2 level in assay [2] is 84% (inactive). The differential viability (reversal) in assay [6] (H69AR cells + 2 uM doxorubicin) is 13.1% (inactive). Besides, the inhibition is -4.53% (inactive) in assay [7] and 3.71% (inactive) in assay [8].
In the case of `Cc1cc(C(=O)CSCc2nnc3n(CCC(C)C)c(=O)c4ccccc4n23)c(C)n1C`, the viability was 99.5% in assay [1]; 99.5% (inactive) in assay [3]; 84.2% (inactive) in assay [4]; 67.3% (inactive) in assay [5]; 66.8% in assay [6] (setting [9]); 67.3% in assay [6] (setting [10]). Moreover, the Her2 level in assay [2] is 84% (inactive). In assay [6] (H69AR cells + 2 uM doxorubicin), the differential viability (reversal) is 0.59% (inactive). Besides, the values for the inhibition in assay [7] and in assay [8] were -1.84% (inactive) and -0.73% (inactive), respectively.
For `COc1ccc2c(c1OC)C(=O)N(c1ccc3c(c1)CCC3)C2=O`, the viability is 96.5% in assay [1]; 96.5% (inactive) in assay [3]; 90.3% (inactive) in assay [4]; 107% (inactive) in assay [5]; 94.9% in assay [6] (setting [9]); 107% in assay [6] (setting [10]). Moreover, the Her2 level in assay [2] is 100% (inactive). Moreover, the differential viability (reversal) in assay [6] (H69AR cells + 2 uM doxorubicin) was 12.6% (inactive). Besides, the inhibition in assay [7] was -3.07% (inactive); in assay [8], 25.7% (inactive).
`CCN(CC)S(=O)(=O)c1ccc(S(=O)(=O)N(Cc2ccccn2)Cc2ccco2)cc1`: the viability in assay [1] was 94%; in assay [3], 94% (inactive); in assay [4], 90.6% (inactive); in assay [5] it was 91% (inactive); in assay [6] (setting [9]) it was 91.2%; in assay [6] (setting [10]), 91%. Moreover, the Her2 level in assay [2] was 94.5% (inactive). The differential viability (reversal) in assay [6] (H69AR cells + 2 uM doxorubicin) was -0.185% (inactive). For the same compound, the inhibition in assay [7] is -2.03% (inactive); in assay [8] it was 3.02% (inactive).

By viability is commonly meant a read-out of living cells in per cent, often relative to untreated cells. As usually defined, the inhibition is the drop in the measured response relative to a control, in per cent.
